Source: ChEMBL document CHEMBL3351736, “A promising camptothecin derivative: Semisynthesis, antitumor activity and intestinal permeability” (Eur J Med Chem, 2014)
Activity calls are given as the source filed them. No cut-off for these calls is given here.

What was measured:
[1] = Cytotoxicity against human Caco2 cells after 24 hrs by MTT assay; type: functional, cell-based; settings: Caco-2, 24 h
Caco-2 [2] = experiment: Induction of apoptosis in human Caco2 cells assessed as vital cells at 0.5 uM after 24 hrs by Annexin V/propidium iodide staining-based flow cytometric analysis (reference value: 96.67 +/- 1.02%); type: functional
Caco-2 [3] = experiment: Induction of apoptosis in human Caco2 cells assessed as vital cells at 0.05 uM after 48 hrs by Annexin V/propidium iodide staining-based flow cytometric analysis (reference value: 96.67 +/- 1.02%); type: functional
Caco-2 [4] = experiment: Induction of apoptosis in human Caco2 cells assessed as early apoptotic cells at 0.5 uM after 24 hrs by Annexin V/propidium iodide staining-based flow cytometric analysis (reference value: 0.72 +/- 0.03%); type: functional
Caco-2 [5] = experiment: Induction of apoptosis in human Caco2 cells assessed as late apoptotic cells at 0.05 uM after 24 hrs by Annexin V/propidium iodide staining-based flow cytometric analysis (reference value: 2.20 +/- 0.77%); type: functional
Caco-2 [6] = experiment: Induction of apoptosis in human Caco2 cells assessed as necrotic cells at 0.5 uM after 48 hrs by Annexin V/propidium iodide staining-based flow cytometric analysis (reference value: 0.41 +/- 0.02%); type: functional
A-375 = experiment: Induction of apoptosis in human A375 cells assessed as inhibition of DNA synthesis at 0.8 to 1.6 uM after 24 hrs by BrdU staining-based ELISA; type: functional, cell-based
Outline: (§1)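 BrdU colorimetric cell proliferation ELISA. Cells seeded at 25,000 per well, compounds added 24 h after seeding and incubated 24 h. Cells fixed and the immunoassay run per kit. Absorbance read at 370-492 nm over 3 intervals of 5 min; absorbance difference proportional to BrdU incorporation. Mean of three separate experiments in triplicate, compared with untreated control.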

HeLa [7] = experiment: Induction of apoptosis in human HeLa cells assessed as inhibition of DNA synthesis at 0.8 to 1.6 uM after 24 hrs by BrdU staining-based ELISA; type: functional, cell-based; outline: as §1
HeLa [8] = experiment: Induction of apoptosis in human HeLa cells assessed as p53 phosphorylation at Ser15 by Western blotting analysis; type: functional, cell-based
Outline: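 Cells treated 24 h. About 10^6 cells lysed on ice 15 min in Hepes pH 7.4/Triton X-100 buffer with phosphatase and protease inhibitors, then spun 13,000 × g. 30 µg protein run on 12% SDS-PAGE and blotted to nitrocellulose. Primary anti-phospho-p53 (Ser15) and anti-p53 at 1:1000 for 2 h at room temperature, then HRP secondary and ECL densitometry. Results referred to untreated control.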

[9] = Permeability from apical to basolateral side in human Caco2 cells at 10 to 50 uM after 15 to 90 mins by HPLC analysis; type: ADME, cell-based; settings: caco-2, 50 µM
Outline: (§2)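 Caco-2 cells seeded at 400,000 per polycarbonate transwell insert (0.4 μm pore) and grown in DMEM for 19-22 days to confluence at 37°C, 5% CO2. TEER checked before and after each run. Compound in donor chamber, buffer in receiver. Run at 37°C with 50 rpm orbital shaking. Receiver sampled at 15, 30, 60 and 90 min with buffer replacement; donor sampled at start and end. HPLC quantitation; three independent experiments.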

[10] = Permeability from basolateral to apical side in human Caco2 cells at 10 to 50 uM after 15 to 90 mins by HPLC analysis; type: ADME, cell-based; settings: caco-2, 50 µM; outline: as §2
Small intestine = experiment: Effective permeability in Wistar rat small intestine assessed as absorption rate coefficient at 50 uM measured after 5 mins in every 5 min interval up to 30 mins; type: ADME, tissue-based
Outline: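 Male Wistar rats fasted 2 h with water available, then anaesthetised with diazepam (1.67 mg/kg), ketamine (50 mg/kg) and atropine (1 mg/kg) and kept at 37°C on a heated surface. In situ intestinal perfusion. Perfusate sampled from 5 min at 5 min intervals up to 30 min. Absorption rate constant (Ka) and Peff derived.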

**Q.** What does the source list for `CC[C@@]1(O)C(=O)OCc2c1cc1n(c2=O)Cc2cc3c(CN(C)C)c(O)ccc3nc2-1.Cl` [TOPOTECAN HYDROCHLORIDE]?
**A.** IC50 [1]: 119 nM; Activity (Caco-2 [2]): 53.08%; Activity (Caco-2 [3]): 45.2%; Activity (Caco-2 [4]): 4.4%; Activity (Caco-2 [5]): 19.54%; Activity (Caco-2 [6]): 2.88%; Activity (A-375): Active; Activity (HeLa [7]): Active; Activity (HeLa [8]): inactive; permeability [9]: permeable; permeability [10]: permeable; Ka (Small intestine): 2.25 h⁻¹
